The text below walks through data of ChEMBL document CHEMBL3864151, “Discovery of imidazopyridazines as potent Pim-1/2 kinase inhibitors” (Bioorg Med Chem Lett, 2016).

A short description of series [1]: Intrinsic clearance in rat liver microsomes at 1 uM after 30 mins by LC-MS HRMS analysis. Format: ADME. The settings on record: read-out: CLH.
Series [2] can be described thus: Intrinsic clearance in human liver microsomes at 1 uM after 30 mins by LC-MS HRMS analysis. Format: ADME. The settings on record: read-out: CLH.
Series [3] has as its target Voltage-gated inwardly rectifying potassium channel KCNH2 (Homo sapiens, UniProt Q12809). Put plainly: Inhibition of radiolabeled dofetilide binding to human ERG expressed in HEK293 cells.
Series [4] in a line: Aqueous solubility in pH 6.8 FsSIF after 48 to 72 hrs by HPLC analysis. Format: physicochemical. A digest of the protocol:
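Aqueous solubility determined in 0.01N HCl, PBS (pH 7.4) and FaSIF (pH 6.8).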

The target of series [5] is Glycogen synthase kinase-3 beta (Homo sapiens) (UniProt P49841). Put plainly: Competitive binding affinity to full length wild type human GSK3B expressed in mammalian expression system at 10 uM by kinomescan method relative to control. In outline:
(§1)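 DiscoveRX scanMAX kinase panel of protein and lipid kinases and common mutants; competitive binding of compound at 10 µM expressed as percentage of control (POC).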

The target in series [6] is Serine/threonine-protein kinase TAO2 (Homo sapiens) (UniProt Q9UL54). Put plainly: Competitive binding affinity to partial length wild type human TAOK2 expressed in mammalian expression system at 10 uM by kinomescan method relative to control. A digest of the protocol:
as §1

Series [7] can be described thus: Antiproliferative activity against human KMS12PE cells after 72 hrs by CellTiter-Glo assay. Format: functional, cell-based. The settings on record: KMS-12-PE.
Series [8] can be described thus: Antiproliferative activity against human L363 cells after 72 hrs by CellTiter-Glo assay. Format: functional, cell-based. To be noted: L-363, 72 h.
A short description of series [9]: Antiproliferative activity against human JJN-3 cells after 72 hrs by CellTiter-Glo assay. Format: functional, cell-based. The settings on record: JJN-3, 72 h.
A short description of series [10]: Antiproliferative activity against human KMS26 cells after 72 hrs by CellTiter-Glo assay. Format: functional, cell-based. To be noted: KMS-26, 72 h.
The nature of series [11]: Antiproliferative activity against human KMM1 cells after 72 hrs by CellTiter-Glo assay. To be noted: KMM-1, 72 h. Format: functional, cell-based.
The nature of series [12]: Antiproliferative activity against human U266B1 cells harboring BRAF mutant after 72 hrs by CellTiter-Glo assay. Format: functional, cell-based. To be noted: U-266, 72 h.
Series [13] is described as follows: Inhibition of Pim signaling in human KMS-12-BM cells assessed as upregulation of Pim3 expression at […] after 4 to 72 hrs by Western blot method. Format: cell-based.
In series [14] the test system is KMS-12-BM. Put plainly: Induction of apoptosis in human KMS-12-BM cells assessed as increase in cleaved-PARP levels at […] after 4 to 72 hrs by Western blot method. Format: functional, cell-based.
Series [15] concerns KMS-12-BM. Nature of the series: Induction of apoptosis in human KMS-12-BM cells assessed as increase in cleaved caspase 3 levels at […] after 4 to 72 hrs by Western blot method. Format: functional, cell-based.
The test system of series [16] is KMS-12-BM. Put plainly: Induction of apoptosis in human KMS-12-BM cells assessed as increase in cleaved caspase 6 levels at […] after 4 to 72 hrs by Western blot method. Format: functional, cell-based.
Series [17] concerns KMS-12-BM. Nature of the series: Induction of apoptosis in human KMS-12-BM cells assessed as increase in cleaved caspase 7 levels at […] after 4 to 72 hrs by Western blot method. Format: functional, cell-based.

pIC50: −log10 of the molar value. ≈ marks a conversion by molar mass, not a printed value. Calls of active or inactive are those of the source. The rule behind the calls is not given here.

Chain of Serine/threonine-protein kinase TAO2 (Homo sapiens) (Q9UL54 whole entry): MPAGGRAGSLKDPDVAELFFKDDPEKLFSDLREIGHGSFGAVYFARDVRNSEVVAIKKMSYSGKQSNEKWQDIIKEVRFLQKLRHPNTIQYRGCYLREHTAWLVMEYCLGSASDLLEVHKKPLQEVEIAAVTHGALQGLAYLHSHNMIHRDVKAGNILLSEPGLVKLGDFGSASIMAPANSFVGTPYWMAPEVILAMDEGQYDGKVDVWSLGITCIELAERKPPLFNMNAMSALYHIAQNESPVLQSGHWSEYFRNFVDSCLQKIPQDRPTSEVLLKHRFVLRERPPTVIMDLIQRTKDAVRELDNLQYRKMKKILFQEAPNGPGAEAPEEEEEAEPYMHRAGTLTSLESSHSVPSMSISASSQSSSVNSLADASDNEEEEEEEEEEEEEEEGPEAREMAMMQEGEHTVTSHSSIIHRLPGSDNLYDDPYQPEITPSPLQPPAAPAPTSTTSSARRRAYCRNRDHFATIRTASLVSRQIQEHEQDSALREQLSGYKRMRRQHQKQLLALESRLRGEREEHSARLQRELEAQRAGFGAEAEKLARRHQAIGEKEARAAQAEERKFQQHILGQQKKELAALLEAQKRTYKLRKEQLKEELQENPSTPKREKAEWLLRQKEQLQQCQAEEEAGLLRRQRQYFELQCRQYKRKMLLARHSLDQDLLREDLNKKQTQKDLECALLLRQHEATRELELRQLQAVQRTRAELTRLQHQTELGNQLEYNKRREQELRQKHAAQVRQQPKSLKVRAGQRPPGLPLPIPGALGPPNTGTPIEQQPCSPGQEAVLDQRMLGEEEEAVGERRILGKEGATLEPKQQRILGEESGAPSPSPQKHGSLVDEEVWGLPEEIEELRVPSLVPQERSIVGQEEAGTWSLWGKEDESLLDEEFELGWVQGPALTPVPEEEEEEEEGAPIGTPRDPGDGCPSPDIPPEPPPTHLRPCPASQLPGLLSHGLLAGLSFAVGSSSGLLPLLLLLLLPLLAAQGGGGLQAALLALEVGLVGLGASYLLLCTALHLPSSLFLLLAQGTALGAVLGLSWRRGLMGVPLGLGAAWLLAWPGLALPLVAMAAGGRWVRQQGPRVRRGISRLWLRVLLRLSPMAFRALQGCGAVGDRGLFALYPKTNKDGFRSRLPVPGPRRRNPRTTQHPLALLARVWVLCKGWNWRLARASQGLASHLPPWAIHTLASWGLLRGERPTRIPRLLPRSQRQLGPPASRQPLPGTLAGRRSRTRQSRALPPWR
Chain of Voltage-gated inwardly rectifying potassium channel KCNH2 (Q12809 whole entry): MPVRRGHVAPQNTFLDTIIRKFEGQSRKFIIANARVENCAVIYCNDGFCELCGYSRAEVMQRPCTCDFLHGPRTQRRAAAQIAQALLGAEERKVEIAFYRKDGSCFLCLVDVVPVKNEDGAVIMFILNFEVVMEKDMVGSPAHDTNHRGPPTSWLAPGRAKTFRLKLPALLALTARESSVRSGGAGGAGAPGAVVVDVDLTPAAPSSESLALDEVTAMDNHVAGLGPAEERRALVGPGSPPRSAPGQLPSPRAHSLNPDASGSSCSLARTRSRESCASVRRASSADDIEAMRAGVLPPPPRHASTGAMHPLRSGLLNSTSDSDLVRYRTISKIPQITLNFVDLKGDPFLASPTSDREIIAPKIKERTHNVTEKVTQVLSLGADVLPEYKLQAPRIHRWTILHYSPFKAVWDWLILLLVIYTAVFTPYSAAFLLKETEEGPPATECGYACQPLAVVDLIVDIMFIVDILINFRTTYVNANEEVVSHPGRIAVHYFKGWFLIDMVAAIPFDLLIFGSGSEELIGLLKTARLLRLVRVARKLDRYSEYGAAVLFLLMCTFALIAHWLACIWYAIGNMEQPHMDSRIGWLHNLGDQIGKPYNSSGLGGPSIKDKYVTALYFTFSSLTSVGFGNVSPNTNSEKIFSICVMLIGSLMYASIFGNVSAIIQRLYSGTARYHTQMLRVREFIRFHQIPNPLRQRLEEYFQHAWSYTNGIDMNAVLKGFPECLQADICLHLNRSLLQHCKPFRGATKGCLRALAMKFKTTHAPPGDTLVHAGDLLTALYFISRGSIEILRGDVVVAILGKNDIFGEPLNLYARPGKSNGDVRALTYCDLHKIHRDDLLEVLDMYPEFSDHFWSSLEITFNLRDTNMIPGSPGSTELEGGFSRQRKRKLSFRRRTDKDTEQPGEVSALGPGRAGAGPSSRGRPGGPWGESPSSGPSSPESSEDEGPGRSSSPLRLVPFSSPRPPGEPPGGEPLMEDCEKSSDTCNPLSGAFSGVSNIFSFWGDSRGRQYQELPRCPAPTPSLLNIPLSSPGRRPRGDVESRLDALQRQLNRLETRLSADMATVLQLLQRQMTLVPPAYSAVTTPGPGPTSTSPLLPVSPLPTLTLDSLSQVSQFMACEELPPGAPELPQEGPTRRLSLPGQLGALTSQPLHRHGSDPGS
Chain of Glycogen synthase kinase-3 beta (Homo sapiens) (P49841 whole entry, looked up): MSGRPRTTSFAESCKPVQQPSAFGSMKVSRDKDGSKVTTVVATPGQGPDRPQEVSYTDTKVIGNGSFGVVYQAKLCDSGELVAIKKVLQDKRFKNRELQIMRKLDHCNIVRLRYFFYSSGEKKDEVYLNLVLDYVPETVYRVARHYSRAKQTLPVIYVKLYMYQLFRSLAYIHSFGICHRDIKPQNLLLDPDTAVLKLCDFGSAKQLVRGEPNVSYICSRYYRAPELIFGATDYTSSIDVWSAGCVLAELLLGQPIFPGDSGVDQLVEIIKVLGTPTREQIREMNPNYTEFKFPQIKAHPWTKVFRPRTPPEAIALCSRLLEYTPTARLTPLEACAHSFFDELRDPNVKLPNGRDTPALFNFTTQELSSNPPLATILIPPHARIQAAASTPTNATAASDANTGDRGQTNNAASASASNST

For `C[C@@H]1C[C@H](N)CN(c2ccncc2Nc2ncc3ccc(-c4c(F)cccc4F)nn23)C1`, the microsomal CLint at 1 µM in series [1] was > 399 µL/min/mg; in [2], 69 µL/min/mg. In addition, the negative-log IC50 (pIC50) in series [3] was 6.00; in series [7] it was 6.89; in series [8], 6.48; in series [9] it was 6.43; in series [10] it was 6.41; in series [11] it was 5.67. The compound also had a pIC50 in series [12] of 5.00. Moreover, the solubility in series [4] is 0.15 mg/mL (≈ 344 µM). Besides, the Activity in [5] amounted to 2.3%; in series [6], 7.8%. For the same compound, the outcome (in series [13]; in the series with KMS-12-BM [14]; with KMS-12-BM [15]; in the series with KMS-12-BM [16]; in the series on KMS-12-BM [17]) was Active.
